Source: ChEMBL document CHEMBL5500359, “Identification of a new bisindolinone arresting IGROV1 cells proliferation” (Eur J Med Chem, 2024)
Calls of active or inactive are those of the source. The calls are words filed in the database; no cut-off is given here.

Columns and labels:
[1] = tested on: Panel NCI-60 (60 carcinoma cell lines); assay: Cytostatic activity against human Panel NCI-60 (60 carcinoma cell lines) incubated for 48 hrs by SRB assay; assay type: functional
How it was run: (§1)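 NCI-60 five-concentration screen: lines seeded 5×10^3–4×10^4 cells/well depending on line; compound diluted in fresh medium at scalar concentrations 0–100 or 0–1000 μM; 48 h exposure, in situ fixation, sulforhodamine B protein staining, optical density read; GI50, TGI and LC50 per NCI procedures; panel mean = mean graph midpoint.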

Breast cancer cell line [2] = assay: Cell growth inhibition of human Breast cancer cells incubated for 48 hrs by SRB assay; assay type: functional; conditions: read-out: LC50 (the source's name)
How it was run: (§2)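 NCI DTP five-concentration screen. Cells were seeded at 5 × 10³–4 × 10⁴ cells/well, depending on the line. Compounds were diluted in fresh medium and added at scalar concentrations over 0–1000 µM or 0–100 µM. After 48 h the cells were fixed in situ, stained with sulforhodamine B, and optical density was read. GI50, TGI and LC50 were derived by NCI procedures, and the panel mean is the mean graph midpoint.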

[3] = Cytotoxicity against human HDFa cells assessed as reduction in cell viability incubated for 24 hrs by MTT assay; assay type: toxicity, cell-based
How it was run: (§3)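 IGROV1 and HDFa in RPMI 1640 + 10% FCS, 2 mM glutamine, 37 °C, 5% CO2; seeded 1.5×10^4/well, after 24 h exposed 24 h to 0.010–500 μM (DMSO ≤0.1%). MTT 0.2 mg/mL in PBS 2 h at 37 °C, absorbance 570 nm; IC50 from dose-response, three independent experiments each in triplicate; SI = HDFa IC50/IGROV1 IC50.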

Renal cancer cell line = assay: Cell growth inhibition of human Renal cancer cells incubated for 48 hrs by SRB assay; assay type: functional; how it was run: as §1
IGROV-1 [4] = assay: Downregulation of CCND1 mRNA level in human IGROV-1 cells at 5 uM pretreated for 24 hrs followed by UV exposure for 6 hrs by qRT-PCR analysis; assay type: functional, cell-based; conditions: time 30.0 hrs
How it was run: (§4)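 IGROV1 pretreated 24 h with 5 μM then UV-irradiated (7.5 W lamp, 3 min); CCND1 and RAD51 mRNA by qRT-PCR after column RNA extraction and reverse transcription, fold change versus vehicle; at least triplicate, Student's t-test.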

IGROV-1 [5] = assay: Downregulation of ITAG5 mRNA level in human IGROV-1 cells at 5 uM incubated for 6 hrs by RT-PCR analysis; assay type: functional, cell-based
How it was run: (§5)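 IGROV1 given 5 μM versus vehicle; RNA extracted by spin column, reverse transcribed, CCND1, CDKN1A and ITAG5 transcripts quantified by qRT-PCR as fold change versus vehicle; at least triplicate, Student's t-test, p<0.05.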

IGROV-1 [6] = assay: Downregulation of RAD51 level in human IGROV-1 cells at 5 uM pretreated for 24 hrs followed by UV exposure for 6 hrs by Western blot analysis; assay type: functional, cell-based; conditions: time 30.0 hrs
How it was run: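 IGROV1 pretreated 24 h with 5 μM, then UV-irradiated with a 7.5 W lamp for 3 min; UV alone as positive control. Cyclin D1 and RAD51 by RIPA-lysate Western blot normalized to α-tubulin; γH2AX by acid-extracted histone blot normalized to H1; percent of vehicle, mean ± SD, three experiments.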

IGROV-1 [7] = assay: Induction of cell cycle arrest in human IGROV-1 cells assessed as decrease in cell accumulation at S phase at 5 uM incubated for 24 hrs by PI staining based flow cytometry relative to control; assay type: functional; design: scale not given: the % may be the effect or the level left
How it was run: (§6)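 IGROV1 plated 2×10^4 cells/cm², after 24 h given 5 μM for 24 h; cells detached, PBS-washed, stained 30 min at room temperature in dark with 50 μg/mL propidium iodide, 10 μg/mL RNase, 0.01% Igepal, 0.1% sodium citrate; DNA content by flow cytometry, phase percentages versus untreated.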

Breast cancer cell line [8] = assay: Cytotoxicity against human Breast cancer cells incubated for 48 hrs by SRB assay; assay type: functional; how it was run: as §1
[9] = Cytostatic activity against human Leukemia cancer cells incubated for 48 hrs by SRB assay; assay type: functional, Leukemia cell; how it was run: as §1
[10] = Cytotoxicity against human Leukemia cancer cells incubated for 48 hrs by SRB assay; assay type: functional; conditions: Leukemia cell, read-out: LC50 (the source's name); how it was run: as §2
IGROV-1 [11] = assay: Effect on p21 mRNA level in human IGROV-1 cells at 5 uM incubated for 6 hrs by RT-PCR analysis; assay type: functional, cell-based; how it was run: as §5
IGROV-1 [12] = assay: Induction of cell cycle arrest in human IGROV-1 cells assessed as decrease in cell accumulation at G2/M phase at 5 uM incubated for 24 hrs by PI staining based flow cytometry relative to control; assay type: functional; design: scale not given: the % may be the effect or the level left; how it was run: as §6
Ovarian cancer cell line = assay: Cytostatic activity against human Ovarian cancer cells incubated for 48 hrs by SRB assay; assay type: functional; how it was run: as §1
IGROV-1 [13] = assay: Downregulation of CCND1 level in human IGROV-1 cells at 5 uM incubated for 6 hrs by Western blot analysis; assay type: functional, cell-based
How it was run: (§7)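 IGROV1 exposed to 5 μM; RIPA lysates at 4 °C, protein quantified, SDS-PAGE (12.5% or 7.5%), nitrocellulose blot probed overnight at 4 °C for cyclin D1 or α5 integrin subunit; densitometry normalized to α-tubulin, percent of vehicle, mean ± SD of three experiments.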

CNS carcinoma cell = assay: Cell growth inhibition of human CNS carcinoma cells incubated for 48 hrs by SRB assay; assay type: functional; how it was run: as §1
[14] = Selectivity index, ratio of IC50 for human HDFa cells to IC50 for human IGROV-1 cells; assay type: functional; how it was run: as §3
IGROV-1 [15] = assay: Downregulation of RAD51 mRNA level in human IGROV-1 cells at 5 uM pretreated for 24 hrs followed by UV exposure for 6 hrs by qRT-PCR analysis; assay type: functional, cell-based; conditions: time 30.0 hrs; how it was run: as §4
IGROV-1 [16] = assay: Antiproliferative activity against human IGROV-1 cells at 5 uM incubated upto 48 hrs by quantitative phase imaging microscopy; assay type: functional, cell-based
How it was run: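 Quantitative phase imaging on IGROV1 seeded 4×10^3/well, 24 h later given 5 μM (six replicates; DMSO ≤0.1% final). Images hourly for 2 days at 37 °C, 5% CO2. Cell count and confluence normalized to experiment start; doubling time derived from growth.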

IGROV-1 [17] = assay: Downregulation of ITAG5 level in human IGROV-1 cells at 5 uM incubated for 6 hrs by Western blot analysis; assay type: functional, cell-based; how it was run: as §7
Melanoma cell line [18] = assay: Cell growth inhibition of human Melanoma cells incubated for 48 hrs by SRB assay; assay type: functional; how it was run: as §1
IGROV-1 [19] = assay: Effect on directionality of human IGROV-1 cells at 5 uM incubated for 24 hrs; assay type: functional, cell-based
How it was run: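 Livecyte quantitative phase imaging, label-free single-cell tracking; IGROV1 seeded 4×10^3/well, treated after 24 h with 5 μM in six replicates; frames every 60 min for 2 days, 10× objective, 37 °C, 5% CO2. Each cell tracked for displacement, instantaneous velocity and directionality.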

IGROV-1 [20] = assay: Downregulation of CCND1 mRNA level in human IGROV-1 cells at 5 uM incubated for 6 hrs by RT-PCR analysis; assay type: functional, cell-based; how it was run: as §5
Colon carcinoma cell = assay: Cytostatic activity against human Colon carcinoma cells incubated for 48 hrs by SRB assay; assay type: functional; how it was run: as §1
Melanoma cell line [21] = assay: […] against human Melanoma cells incubated for 48 hrs by SRB assay; assay type: functional; conditions: read-out: LC50 (the source's name); how it was run: as §2
Breast cancer cell line [22] = assay: Cytostatic activity against human Breast cancer cells incubated for 48 hrs by SRB assay; assay type: functional; how it was run: as §1

CC(C)(C)c1cc(/C=C2/C(=O)Nc3cc(Cl)ccc32)c(O)c(/C=C2/C(=O)Nc3cc(Cl)ccc32)c1
GI [1]: 12.02 µM | CC50 (Breast cancer cell line [2]): 2.95 µM | IC50 at 24 h [3]: 21.9 µM | GI50 (Renal cancer cell line): 2.69 µM | Activity (IGROV-1 [4]): Active | Activity (IGROV-1 [5]): Active | Activity (IGROV-1 [6]): Active | Activity (IGROV-1 [7]): 21.2% | GI (Breast cancer cell line [8]): 48.98 µM | GI [9]: 18.62 µM | CC50 [10]: 97.7 µM | Activity (IGROV-1 [11]): inactive | Activity (IGROV-1 [12]): 11.9% | TGI (Ovarian cancer cell line): 10 µM | Activity (IGROV-1 [13]): Active | GI50 (CNS carcinoma cell): 2.75 µM | Ratio IC50 [14]: 3.64 | Activity (IGROV-1 [15]): Active | Activity (IGROV-1 [16]): Active | Activity (IGROV-1 [17]): Active | GI (Melanoma cell line [18]): 2.82 µM | Activity (IGROV-1 [19]): inactive | Activity (IGROV-1 [20]): Active | TGI (Colon carcinoma cell): 13.2 µM | CC50 (Melanoma cell line [21]): 8.51 µM | TGI (Breast cancer cell line [22]): 13.2 µM
